The values below come from ChEMBL document CHEMBL4825663 (J Med Chem, 2021).

A short description of data set [1]: Toxicity in athymic nude mouse xenografted with human NCI-H460 cells assessed as reduction in body weight at 30 to 50 mg/kg, po administered every other day for 4 doses in presence of 12 to 20 mg/kg encequidar and monitored for 48 days. Format: organism-based. The note with it: in vivo, 1152 h, dose 30-50 mg/kg, time 48 day. For orientation: Xenograft models place foreign cells or tissue in a host animal.

A short description of data set [2]: Oral bioavailability in Sprague-Dawley rat at 20 mg/kg measured upto 24 hrs in presence of 10 mg/kg encequidar by LC-MS/MS analysis. Format: ADME, organism-based. The note with it: in vivo.
The nature of data set [3]: Cmax in Sprague-Dawley rat at 20 mg/kg, po measured upto 24 hrs in presence of 10 mg/kg encequidar by LC-MS/MS analysis. Format: ADME, organism-based. More on the design: route oral, dose 20 mg/kg, time <=24. The note with it: in vivo.
Another data set has as its system MDA-MB-231. As to the kind of experiment: Antitumor activity against human MDA-MB-231 cells xenografted in athymic nude mouse assessed as reduction in tumor growth at 30 mg/kg, po administered every other day for 4 doses in presence 12 mg/kg encequidar and monitored for 70 to 82 days. As to conditions: time 70-82 day. The format is functional, organism-based.
Data set [4] in a line: Drug accumulation in Beagle dog plasma at 6 mg/kg, po administered once per week for 4 weeks in presence of 3 mg/kg encequidar by LC-MS/MS analysis. The format is ADME, organism-based, Canis lupus familiaris. The note with it: in vivo, 672 h.
Data set [5] is described as follows: Tmax in Sprague-Dawley rat at 20 mg/kg, po measured upto 24 hrs by LC-MS/MS analysis. As to conditions: in vivo. The format is ADME, organism-based.
The nature of data set [6]: Drug metabolism in dog plasma assessed as metabolic ratio of 3-p-hydroxypaclitaxel at 6 mg/kg, po in presence of 3 mg/kg encequidar. The format is ADME, organism-based, Canis lupus familiaris. The note with it: in vivo.
In data set [7] the test system is NCI-H460. As to the kind of experiment: Antitumor activity against human NCI-H460 cells xenografted in athymic nude mouse assessed as median tumor growth delay at 40 mg/kg, po administered every other day for 4 doses in presence of 16 mg/kg encequidar and monitored for 48 days. The format is functional. As to conditions: time 48 day. The essentials: (§1)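 Female athymic NCr-nu mice carried subcutaneous NCI-H460 xenografts. […] Tumor weights and body weights were followed for 48 days after implantation. Read-out was median tumor growth delay.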

Data set [8] can be described thus: Ratio of drug concentration in BALB/c mouse stomach to plasma at 20 mg/kg, po measured upto 24 hrs in presence of 10 mg/kg encequidar by LC-MS/MS analysis. Format: ADME, organism-based.
The next data set has as its system HT-29. As to the kind of experiment: Antitumor activity against human HT-29 cells xenografted in athymic nude mouse assessed as induction of remission of tumor growth at 40 mg/kg, po in presence of 20 mg/kg encequidar measured until day 47. Format: functional, organism-based.
Data set [9] can be described thus: Ratio of drug concentration in BALB/c mouse small intestine to plasma at 20 mg/kg, po measured upto 24 hrs in presence of 10 mg/kg encequidar by LC-MS/MS analysis. The format is ADME, organism-based.
Data set [10] in a line: Ratio of drug concentration in BALB/c mouse spleen to plasma at 20 mg/kg, po measured upto 24 hrs in presence of 10 mg/kg encequidar by LC-MS/MS analysis. Format: ADME, organism-based.
Data set [11] in a line: Drug absorption in fed Beagle dog plasma at 6 mg/kg, po measured upto 24 hrs in presence of 3 mg/kg encequidar by LC-MS/MS analysis. Format: ADME, organism-based, Canis lupus familiaris. The note with it: in vivo.
A short description of data set [12]: Drug distribution in BALB/c mouse kidney at 20 mg/kg, po measured upto 24 hrs in presence of 10 mg/kg encequidar by LC-MS/MS analysis. The note with it: in vivo. Format: ADME, organism-based.
Data set [13] can be described thus: Volume of distribution in Sprague-Dawley rat at 6 mg/kg, iv measured upto 24 hrs by LC-MS/MS analysis. Format: ADME, organism-based. As to conditions: in vivo.
Data set [14] relates to NCI-H460. Nature of the data set: Antitumor activity against human NCI-H460 cells xenografted in athymic nude mouse assessed as median tumor growth delay at 24 mg/kg, iv administered every other day for 4 doses and monitored for 48 days. Format: functional. The note with it: time 48 day. The essentials: as §1
The nature of data set [15]: Drug distribution in Beagle dog spinal cord. The format is ADME, tissue-based, Canis lupus familiaris. As to conditions: in vivo.
Data set [16] in a line: Drug distribution in Sprague-Dawley rat liver. Format: ADME, tissue-based. The note with it: in vivo.
Data set [17] in a line: AUClast in Sprague-Dawley rat at 3 mg/kg, iv measured upto 48 hrs by LC-MS/MS analysis. The format is ADME, organism-based. More on the design: route intravenous, dose 3 mg/kg, time <=48. As to conditions: in vivo. The method, boiled down:
(§2)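 Single dose in male Sprague-Dawley rats and male Beagle dogs (n = 3 per species), given 3 mg/kg IV or 10 mg/kg PO. Plasma was sampled to derive Cmax, Tmax, T1/2 and AUClast by each route. Oral bioavailability (F) was calculated from the PO and IV AUClast.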

Data set [18] concerns the target ATP-dependent translocase ABCB1 (Homo sapiens, UniProt P08183). Nature of the data set: Inhibition of paclitaxel stimulated- P-gp ATPase activity (unknown origin).
A short description of data set [19]: Cmax in human upto 360 mg, po administered as repeated dose for 5 consecutive days. Format: ADME, organism-based. More on the design: route oral, dose <=360. The note with it: in vivo.
The nature of data set [20]: AUClast in Beagle dog at 3 mg/kg, iv measured upto 48 hrs by LC-MS/MS analysis. The format is ADME, organism-based, Canis lupus familiaris. Also on record: route intravenous, dose 3 mg/kg, time <=48. The note with it: in vivo. The essentials:
as §2

Data set [21] is described as follows: Toxicity in Sprague-Dawley rat assessed as enlargement of mesenteric lymph nodes at >= 50 mg/kg, po and measured after 4 to 13 weeks. The format is organism-based, Mesenteric lymph node. As to conditions: in vivo, time 4-13 weeks.
Data set [22] has as its target ATP-binding cassette sub-family C member 3 (Homo sapiens, UniProt O15438). As to the kind of experiment: Inhibition of […]-stimulated MRP3 ATPase activity (unknown origin) in presence of GSH.
Data set [23] is described as follows: Inhibition of P-gp in MDCK-MDR1 cells assessed as reduction in basal to apical transport of paclitaxel measured after 120 mins by LC-MS/MS analysis. As to conditions: Canis lupus familiaris, MDCK-MDR1, 2 h. The format is cell-based.
Data set [24] in a line: Toxicity in Beagle dog assessed as enlargement of lymph nodes at >= 100 mg/kg, po and measured after 13 weeks. Format: organism-based, Canis lupus familiaris. The note with it: in vivo, 2184 h.
Data set [25] is described as follows: Drug distribution in Beagle dog brain. Format: ADME, tissue-based, Canis lupus familiaris. As to conditions: in vivo.
Data set [26] in a line: Cmax in Sprague-Dawley rat at 10 mg/kg, po measured upto 48 hrs by LC-MS/MS analysis. As to conditions: in vivo.
Data set [27] in a line: Toxicity in Beagle dog assessed as histiocytosis in lymph nodes at >= 100 mg/kg, po and measured after 13 weeks. As to conditions: in vivo, 2184 h. Format: organism-based, Canis lupus familiaris.
For another data set, the target named is Cytochrome P450 3A5 (Homo sapiens, UniProt P20815). Nature of the data set: Drug metabolism assessed as human CYP3A5-mediated metabolism. Format: ADME. As to conditions: recombinant enzyme.
Sequence of Cytochrome P450 3A5 (P20815 whole entry): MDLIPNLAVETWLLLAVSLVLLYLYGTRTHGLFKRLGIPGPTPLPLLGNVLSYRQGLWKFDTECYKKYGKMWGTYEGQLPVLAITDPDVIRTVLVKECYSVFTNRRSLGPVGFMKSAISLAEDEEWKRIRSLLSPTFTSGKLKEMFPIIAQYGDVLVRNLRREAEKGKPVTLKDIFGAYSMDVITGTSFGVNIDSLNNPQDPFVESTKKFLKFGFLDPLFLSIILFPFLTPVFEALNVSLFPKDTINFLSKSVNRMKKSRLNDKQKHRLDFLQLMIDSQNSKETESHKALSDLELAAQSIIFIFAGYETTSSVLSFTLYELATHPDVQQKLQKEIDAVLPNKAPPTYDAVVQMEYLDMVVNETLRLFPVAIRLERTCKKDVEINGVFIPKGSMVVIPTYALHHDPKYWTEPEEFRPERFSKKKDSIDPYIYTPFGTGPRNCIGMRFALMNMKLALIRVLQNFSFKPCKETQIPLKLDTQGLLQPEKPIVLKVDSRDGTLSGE
A short description of data set [28]: Drug distribution in Beagle dog liver. Format: ADME, tissue-based, Canis lupus familiaris. The note with it: in vivo.
A short description of data set [29]: Drug distribution in Sprague-Dawley rat brain. The format is ADME, tissue-based. As to conditions: in vivo.

pIC50: −log10 of the molar value. Active and inactive are the calls of the source. The rule behind the calls is not given here. Where only a bound is given, the exact number is not on record here.

Sequence of ATP-dependent translocase ABCB1 (P08183 whole entry): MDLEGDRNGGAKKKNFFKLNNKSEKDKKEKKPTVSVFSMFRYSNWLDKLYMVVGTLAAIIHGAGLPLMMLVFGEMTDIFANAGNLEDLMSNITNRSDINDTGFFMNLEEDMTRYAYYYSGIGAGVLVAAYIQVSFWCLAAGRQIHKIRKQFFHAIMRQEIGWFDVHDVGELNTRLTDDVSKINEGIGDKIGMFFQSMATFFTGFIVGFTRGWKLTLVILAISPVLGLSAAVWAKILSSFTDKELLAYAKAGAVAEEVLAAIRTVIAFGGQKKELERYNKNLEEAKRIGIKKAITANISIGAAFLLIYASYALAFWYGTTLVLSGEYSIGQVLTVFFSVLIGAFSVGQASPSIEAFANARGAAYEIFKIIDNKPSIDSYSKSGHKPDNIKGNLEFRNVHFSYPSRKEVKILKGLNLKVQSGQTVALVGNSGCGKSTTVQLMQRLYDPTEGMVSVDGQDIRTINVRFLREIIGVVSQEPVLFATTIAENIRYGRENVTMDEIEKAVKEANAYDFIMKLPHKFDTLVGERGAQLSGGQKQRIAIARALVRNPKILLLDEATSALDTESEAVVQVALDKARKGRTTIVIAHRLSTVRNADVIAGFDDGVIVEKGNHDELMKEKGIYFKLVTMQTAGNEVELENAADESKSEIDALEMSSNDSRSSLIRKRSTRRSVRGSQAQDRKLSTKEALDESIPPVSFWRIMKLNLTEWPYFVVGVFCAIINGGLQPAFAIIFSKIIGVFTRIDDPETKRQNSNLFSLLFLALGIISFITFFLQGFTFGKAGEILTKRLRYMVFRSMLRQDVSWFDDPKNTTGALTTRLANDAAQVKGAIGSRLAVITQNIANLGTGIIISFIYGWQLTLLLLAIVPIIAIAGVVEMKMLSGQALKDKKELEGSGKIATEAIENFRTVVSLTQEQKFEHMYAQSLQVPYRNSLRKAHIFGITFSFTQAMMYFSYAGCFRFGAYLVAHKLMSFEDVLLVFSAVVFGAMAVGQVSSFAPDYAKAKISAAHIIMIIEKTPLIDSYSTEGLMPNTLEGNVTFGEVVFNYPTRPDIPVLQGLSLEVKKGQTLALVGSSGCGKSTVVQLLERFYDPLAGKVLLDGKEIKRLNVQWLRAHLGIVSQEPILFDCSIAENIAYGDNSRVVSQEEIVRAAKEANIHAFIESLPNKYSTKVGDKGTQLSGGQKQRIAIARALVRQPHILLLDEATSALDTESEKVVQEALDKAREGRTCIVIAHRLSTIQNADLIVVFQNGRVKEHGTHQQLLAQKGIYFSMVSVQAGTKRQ
Sequence of ATP-binding cassette sub-family C member 3 (O15438 whole entry): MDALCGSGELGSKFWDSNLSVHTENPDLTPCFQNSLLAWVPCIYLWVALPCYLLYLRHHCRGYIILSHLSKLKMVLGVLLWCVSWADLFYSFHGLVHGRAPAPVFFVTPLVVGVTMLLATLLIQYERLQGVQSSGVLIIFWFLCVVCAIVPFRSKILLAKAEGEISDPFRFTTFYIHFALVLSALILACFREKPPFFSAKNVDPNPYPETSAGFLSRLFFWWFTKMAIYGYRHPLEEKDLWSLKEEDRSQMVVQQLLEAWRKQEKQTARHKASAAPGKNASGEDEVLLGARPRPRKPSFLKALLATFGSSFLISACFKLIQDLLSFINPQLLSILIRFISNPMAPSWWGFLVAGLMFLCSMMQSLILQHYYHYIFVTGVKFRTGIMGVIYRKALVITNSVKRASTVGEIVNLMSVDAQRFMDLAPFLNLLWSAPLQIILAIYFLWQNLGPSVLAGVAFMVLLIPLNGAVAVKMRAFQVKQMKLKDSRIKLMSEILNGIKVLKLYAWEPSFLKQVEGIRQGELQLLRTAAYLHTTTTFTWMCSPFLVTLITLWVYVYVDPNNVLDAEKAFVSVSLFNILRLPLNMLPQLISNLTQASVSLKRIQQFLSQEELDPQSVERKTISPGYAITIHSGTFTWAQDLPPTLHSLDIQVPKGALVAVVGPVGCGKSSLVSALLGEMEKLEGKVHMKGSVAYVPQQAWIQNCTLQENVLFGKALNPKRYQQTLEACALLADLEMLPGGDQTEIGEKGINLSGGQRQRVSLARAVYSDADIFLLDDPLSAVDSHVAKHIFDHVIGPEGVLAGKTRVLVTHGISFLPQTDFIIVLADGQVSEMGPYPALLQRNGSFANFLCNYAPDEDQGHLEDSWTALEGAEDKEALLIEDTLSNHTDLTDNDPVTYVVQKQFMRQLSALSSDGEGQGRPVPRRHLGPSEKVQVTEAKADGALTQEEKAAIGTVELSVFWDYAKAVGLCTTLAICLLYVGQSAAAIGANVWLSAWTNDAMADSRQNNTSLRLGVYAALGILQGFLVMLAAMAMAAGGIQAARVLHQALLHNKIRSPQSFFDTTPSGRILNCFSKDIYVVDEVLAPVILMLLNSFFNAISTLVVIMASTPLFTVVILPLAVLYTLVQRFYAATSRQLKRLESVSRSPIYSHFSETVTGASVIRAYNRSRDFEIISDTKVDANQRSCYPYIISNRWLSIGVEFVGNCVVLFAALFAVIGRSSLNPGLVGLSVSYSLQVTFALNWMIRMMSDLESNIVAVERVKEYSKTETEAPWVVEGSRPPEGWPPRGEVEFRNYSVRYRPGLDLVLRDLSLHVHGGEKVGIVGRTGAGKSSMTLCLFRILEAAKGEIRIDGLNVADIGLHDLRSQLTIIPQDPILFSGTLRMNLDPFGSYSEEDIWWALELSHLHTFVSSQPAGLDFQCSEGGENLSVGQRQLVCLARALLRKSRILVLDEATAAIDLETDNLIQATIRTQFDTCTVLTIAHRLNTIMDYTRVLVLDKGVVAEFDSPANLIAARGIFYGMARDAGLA

`CC(=O)O[C@H]1C(=O)[C@@]2(C)[C@H]([C@H](OC(=O)c3ccccc3)[C@]3(O)C[C@H](OC(=O)[C@H](O)[C@@H](NC(=O)c4ccccc4)c4ccccc4)C(C)=C1C3(C)C)[C@]1(OC(C)=O)CO[C@@H]1C[C@@H]2O` [PACLITAXEL]: the Activity entry in [1] was “Toxic”. Also, in [2], the bioavailability is 41.3%. For the same compound, in [3], the highest concentration (Cmax) worked out at 1250 ng/mL. The result with MDA-MB-231 and with HT-29 was Active. For the same compound, the Drug uptake entry in data set [4] was “Not Active”; in data set [12], “Active”. Besides, the Tmax in data set [5] came to 54 min. In addition, the Ratio in [6] stood at 0.01. Besides, the results for the Time in the data set on NCI-H460 [7] and with NCI-H460 [14] were 8.7 days and 16.3 days, respectively. Besides, the concentration ratio (Kp) at 24 h in data set [8], in [9] and in data set [10] was > 1 throughout. In addition, the Drug absorption result in [11] is on record as “Not Active”. In addition, the Vd in data set [13] is 23.6 L/kg.

For the compound `COc1cc2c(cc1OC)CN(CCc1ccc(-n3nnc(-c4cc(OC)c(OC)cc4NC(=O)c4cc(=O)c5ccccc5o4)n3)cc1)CC2`, the Drug uptake result in [15] is “Not Active”; in data set [16] it was “Active”; in [25], “Not Active”; in [28], “Active”; in data set [29], “Not Active”. Besides, the exposure AUC(0-t) at 48 h in data set [17] turned out to be 619 ng·h/mL; in data set [20], 1920 ng·h/mL. Also, the negative-log IC50 (pIC50) in data set [18] is 9.22; in [22] it was < 4.00; in [23], 7.46. In addition, the results for the maximum concentration (Cmax) in [19] and in data set [26] were 22.5 ng/mL and 7.1 ng/mL, respectively. Besides, the Activity result in [21], in data set [24] and in [27] was “Toxic” each time. Moreover, the Drug metabolism entry at Cytochrome P450 3A5 is listed as “Metabolite_Detected”.

The term bioavailability denotes dose-corrected exposure relative to a reference, in per cent. What is called Cmax is the peak of the concentration-time curve. The Tmax is the time from dosing to the highest level. What is called Kp is tissue or fluid exposure divided by exposure in the circulation. Broadly, the Vd is a proportionality between amount in the body and measured concentration, not a real space. As a reminder, the AUC(0-t) is the area under the concentration-time curve up to a stated or last time point. High values mean high exposure, low ones low exposure. Usually pIC50 stands for the negative decadic logarithm of the IC50, by convention in mol/L.
